Sampled rows, rich in hits. Any-hit rate of the full collection: about 2.7%.
MC4R barr agon: agonists of human melanocortin 4 receptor (MC4R) beta-arrestin; 360,000 compounds, 0.98% hits; activation, % at 8.9 µM; P32245; U2OS MC4R beta-arrestin complementation, luminescence; percent of melanotan II response, DMSO zero; AID 540308;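 active = activation above a per-plate cutoff, the mean activation of sample wells on that plate plus 3 SD, cut at about 8% in these data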
Target sequence (P32245 whole entry, looked up): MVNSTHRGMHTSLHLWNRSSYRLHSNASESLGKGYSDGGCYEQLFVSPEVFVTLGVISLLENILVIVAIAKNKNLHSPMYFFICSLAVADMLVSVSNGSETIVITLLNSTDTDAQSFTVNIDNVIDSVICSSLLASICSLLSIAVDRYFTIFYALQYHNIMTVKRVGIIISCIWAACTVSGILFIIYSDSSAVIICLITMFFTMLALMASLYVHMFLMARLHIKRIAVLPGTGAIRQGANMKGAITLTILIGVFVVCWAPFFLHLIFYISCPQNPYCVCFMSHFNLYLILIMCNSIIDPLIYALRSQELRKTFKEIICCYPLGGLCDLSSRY
NTR1 ag: activates human neurotensin receptor 1 | 330,000 compounds, 0.17% hits | AID 493036 | activation, % at 20 µM | NTR1-U2OS beta-arrestin-GFP spot imaging, agonist mode | P30989;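 active = activation at or above 40% of the spot to cytoplasm intensity ratio, with at least 20 cells analyzed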;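 note: 0% = DMSO without peptide and 100% = 100 nM NTR1 peptide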
PREPL inh: inhibits the human prolyl oligopeptidase-like enzyme. Q4J6C6. recombinant PREPL, fluorescence polarization activity-based probe. inhibition, % at 5.96 µM. 320,000 compounds, 0.68% hits; in the data active = inhibition above about 43%;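 note: 0% = enzyme with DMSO and 100% = wells lacking enzyme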
m5-HT2A agonist: mouse HTR2A agonism via beta-arrestin recruitment. P35363. CHO-K1 mHTR2A beta-arrestin complementation, luminescence; percent of 30 µM serotonin response. activation, % at 7.6 µM. 360,000 compounds, 0.66% hits. AID 624169;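 active = activation above a run cutoff, the mean activation of all tested compounds plus 3 SD, cut at about 14% in these data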;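 note: 0% = plate median of compound wells and 100% = 30 µM serotonin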
Hep lipid drop: modulators of hepatic lipid droplet formation; inhibition, % at 6.5 µM; 240,000 compounds, 0.4% hits; AML12 mouse hepatocytes, oleate lipid droplets, BODIPY imaging;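 active = lipid droplet intensity inhibited by at least 50%, with more than 500 cells counted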
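System: AML12 hepatocytes (mouse). Probe or stimulus: oleic acid at 100 µM to induce lipid droplet formation. Times: overnight treatment with compound plus oleate. Detection: Image-based BODIPY and DAPI two-channel analysis. Evaluation: percent inhibition of filter-corrected integrated lipid droplet intensity per well.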
MC4R antagonist: antagonists of human melanocortin 4 receptor (MC4R) | P32245 | MC4R-expressing cells, MTII-stimulated cAMP, LANCE TR-FRET | inhibition, % at 6.5 µM | 360,000 compounds, 0.48% hits | AID 540295;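 active = inhibition above its plate's cutoff, the mean of tested wells on that plate plus 3 SD, cut at about 29% in these data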;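 note: 0% = Melanotan II alone and 100% = Melanotan II plus saturating MCL0020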
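Material: human MC4R-expressing U2OS cells. Probe or stimulus: Melanotan II challenge. Dosing: 6.5 µM single dose. Times: 30-min compound, 1-h challenge, 1-h detection, room temperature. Technique: TR-FRET with Eu-cAMP and labeled anti-cAMP, 671 nm. Replication: singlicate.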
U2OS cAMP counter: counter-screen for MC4R antagonists: nonselective cAMP signaling inhibitors. parental U2OS, forskolin cAMP, LANCE TR-FRET. inhibition, % at 6.5 µM. shares compounds with MC4R antagonist. 1,600 compounds, 26% hits;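 active = mean inhibition over triplicates above the low-control well mean plus 3 SD, set per campaign, cut at about 13% in these data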;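 note: signal is single emission at 671 nm which falls as cellular cAMP rises; 0% = forskolin-stimulated wells and 100% = buffer without forskolin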
MC4R antag conf: human MC4R cAMP antagonism confirmation; shares compounds with MC4R antagonist; MC4R-expressing cells, MTII-stimulated cAMP, TR-FRET; inhibition, % at 6.5 µM; 1,600 compounds, 27% hits; in the data active = inhibition above about 29%;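 note: 0% = agonist stimulated wells alone and 100% = agonist stimulated wells plus saturating reference antagonist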
The depositor's hits bear a star; · = not tested or not shown.

SMILES | MC4R barr agon | NTR1 ag | PREPL inh | m5-HT2A agonist | Hep lipid drop | MC4R antagonist | U2OS cAMP counter | MC4R antag conf
COc1cccc(NC2=C(NCCO)C(=O)c3ccccc3C2=O)c1 | -3.7 | -0.4 | 17.2 | 5.0 | 5.0 | -12.9 | · | ·
COc1ccc(CCNC(=O)COC(=O)Cn2cnc3c2c(=O)n(C)c(=O)n3C)cc1 | -5.6 | 0.7 | -3.3 | -6.1 | · | 11.2 | · | ·
CCOP(=O)(OCC)C(NC(=O)Nc1cccc(Cl)c1)c1ccccc1 (configuration not stated) | 1.4 | -2.2 | 8.4 | 3.0 | -8.2 | 29.7* | -1.2 | 15.6
CCCC(=O)NC(NC(=S)Nc1ccc(N=Nc2ccccc2)cc1)C(Cl)(Cl)Cl (configuration not stated) | -2.7 | 18.3 | -11.1 | 6.8 | 2.7 | 29.3* | -1.4 | 16.1
COc1ccc(Cc2nnc(NS(=O)(=O)c3ccc(Cl)cc3)s2)cc1OC | 3.9 | 1.6 | 2.5 | 4.0 | -18.6 | -1.2 | · | ·
CC1=NN(c2ccccc2)C(=O)/C1=C\c1cn(-c2ccccc2)nc1C | 3.5 | 6.7 | 5.5 | 1.3 | 5.9 | 28.5* | 5.1 | 6.4
Cc1c(C(=O)OCC(=O)Nc2ccc(S(N)(=O)=O)cc2)oc2c1ccc1ccccc12 | 2.5 | -0.4 | -4.9 | -0.9 | 1.4 | 35.2* | 2.5 | -5.3
COc1cccc(CNC(=S)Nc2ccc3c(c2)c(=O)n(C)n3Cc2ccc(F)cc2)c1 | -0.8 | · | · | 1.7 | · | 4.5 | · | ·
Nc1[nH]nc2ncc3cc4ccccc4nc3c12 | 0.0 | 1.7 | 39.4 | 1.1 | 10.0 | 28.5* | -8.3 | -10.1
CC(C)(C)OC(=O)C[C@H]1C/C=C\C[C@@H](CC(=O)N[C@@H](CO)Cc2ccccc2)C(=O)N2CCC[C@@H]2COC1=O | -1.8 | 2.0 | 0.2 | -2.8 | · | 2.8 | · | ·
Cc1ccc(NC(=O)C(=O)NCC2CCCO2)cc1 (configuration not stated) | -0.9 | -0.8 | 6.1 | 0.4 | 31.2 | -0.7 | · | ·
CCOC(=O)C1=C(CNCc2ccc(C)cc2)NC(=O)NC1c1cc(C)ccc1C (configuration not stated) | 5.7 | 3.9 | 13.0 | 0.0 | -1.1 | 8.0 | · | ·
O=C(Cc1ccccc1)Nc1cccc(N2C(=O)C=CC2=O)c1 | -2.3 | · | -10.8 | 1.5 | 1.0 | 54.2* | 18.3* | 34.5*
O=[N+]([O-])c1cc(-c2csc(NCCc3nc4cc(Cl)c(Cl)cc4n3CCCO)n2)ccc1Cl | -1.6 | 2.0 | 23.3 | -2.6 | · | 33.2* | 15.6* | 20.2
CC(C)c1nnc(NC(=O)c2nc(S(=O)(=O)Cc3ccccc3)ncc2Cl)s1 | -2.6 | 0.8 | 5.2 | 1.3 | -33.1 | 51.0* | 24.6* | 47.1*
Oc1ccc(-c2n[nH]c(C(F)(F)F)c2-c2ccccc2)c(O)c1 | 2.8 | 5.1 | -1.5 | 14.3 | -54.6 | 30.4* | 4.3 | -3.4
Cc1cc(NC(=O)c2coc(=O)c(Br)c2)ccc1C(C)C | 2.2 | -1.8 | 4.5 | 4.5 | -3.8 | 1.5 | · | ·
COc1ccc(NC(=O)CC(C)CC(=O)NCc2ccc(F)cc2)c(OC)c1 (configuration not stated) | -1.8 | 1.4 | 2.4 | -1.7 | -6.3 | 6.6 | · | ·
Nc1ncnc2c1ncn2[C@@H]1O[C@H](CNCC#Cc2ccccc2)[C@@H](O)[C@H]1O | -0.8 | -3.6 | 19.4 | -3.3 | · | 10.9 | · | ·
Cc1ccc(NC(=O)c2cc(N3C(=O)C=CC3=O)ccc2N2CCOCC2)cc1 | -2.0 | · | · | 2.0 | 2.4 | 68.9* | 8.5 | 50.5*
Cc1onc(-c2ccccc2Cl)c1C(=O)NNC(=O)c1ccc(F)cc1 | 1.1 | -0.4 | 0.8 | 2.4 | 2.5 | 0.9 | · | ·
CCN(CC)P(=O)(Nc1cccc(C(F)(F)F)c1)c1ccc(N(C)C)cc1NC(=O)c1ccco1 (configuration not stated) | 1.4 | 0.5 | 6.9 | -0.9 | 21.1 | 34.5* | 5.4 | 9.8
Cc1noc(C)c1S(=O)(=O)N(C)C[C@H]1OCCCC[C@H](C)Oc2ccc(NC(=O)CCCN(C)C)cc2C(=O)N([C@H](C)CO)C[C@@H]1C | -0.8 | · | · | 4.9 | · | -3.0 | · | ·
CN(C1CCCCC1)S(=O)(=O)c1ccc2[nH]c(=O)oc2c1 | 4.9 | -0.5 | -9.4 | 3.4 | -0.5 | 5.5 | · | ·

Screening data from PubChem.
